Measurements as given in PubChem BioAssay.
Records with an inconclusive call do not appear.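 The calls were made as follows, unless noted: active = inhibition over a set limit, the all-compound mean plus 3 SD, in both replicate runs; inconclusive = over that limit in just one replicate run; inactive = at or under that limit in both runs.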

Columns and labels:
[1] = OD615 S. cerevisiae growth inhibition, permissive medium, pilot counter-assay, permissive growth control for S. cerevisiae lifespan shortening project (AID 705;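 active = growth inhibition above 25% in both replicates, a cutoff set 3 SD above the mean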); details: OD615, 24 h, at 10 µM, hits give high values
How it was run: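 Test system: Saccharomyces cerevisiae strain carrying genetically modified DeaD replicative-lifespan system; buffer or medium: SC raffinose/galactose permissive medium; dosing: one dose 10 µM, DMSO 0.25% final; times: 24 h exposure, 30 °C; measured by: OD at 615 nm; read-out basis: growth inhibition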

[2] = Restrictive medium S. cerevisiae growth inhibition, OD615, pilot screen of yeast lifespan reduction project, restrictive growth control (AID 706;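 active = growth inhibition above a set limit, 3 SD over mean compound inhibition, in both replicates, cut at about 43% in these data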;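 also: modified DeaD lifespan yeast strain shifted to restrictive glucose medium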); details: OD615, 48 h, at 10 µM, hits give high values
How it was run: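 material = engineered S. cerevisiae DeaD strain | buffer or medium = glucose-based CSMM-D restrictive medium | dosing = one concentration, 10 µM final, 0.25% DMSO | schedule = 4 h pre-growth plus 48 h compound exposure, 30 °C | detection = OD615 absorbance reading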

[3] = viability gain of MRP-1-high H69AR cells under doxorubicin, pilot screen, MRP-1 activator project, CellTiter-Glo, duplicate (AID 807;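 active = viability increase at or above a cutoff of the median across tested compounds plus 3 SD, cut at about 8.5% in these data, passing the limit was not always enough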;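 also: compound pretreatment 18-22 h then 72 h combined with doxorubicin; 0% = doxorubicin alone and 100% = vehicle without doxorubicin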); details: H69AR viability with doxorubicin, CellTiter-Glo luminescence; at 10 µM; hits give high values
[4] = growth suppression of beta-catenin knockout HCT116, pilot screen, human colon tumor cells (AID 823;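 active = cell viability at or below a set limit in both duplicate runs, the limit being the all-compound median minus 4 SD, cut at about 23% in these data, passing the limit was not always enough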;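 also: 0% = wells killed by 20 µM Hyamine and 100% = untreated DMSO cell wells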); details: CellTiter-Glo, 60 h, at 10 µM, hits give low values
[5] = growth suppression of PTEN-deleted HCT116, pilot screen, cell-based, HCT116 clonal line, CellTiter-Glo (AID 824;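 active = viability at or below 27.92% in each of two runs, the all-compound median minus 4 SD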;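 also: 0% = 20 µM Hyamine control and 100% = vehicle cell control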); details: 60 h, at 10 µM, hits give low values
[6] = inhibitors of the yeast RAM network, pilot screen, dse1pr::URA3 reporter, 5-FOA selection (AID 869);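 also: 0% = DMSO wells with no growth and 100% = 10 µM 1-NA-PP1 with full growth; RAM network block rescues cells from 5-FOA so hits raise OD615 growth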; details: S. cerevisiae dse1pr::URA3 5-FOA growth, OD615, 2 d; at 10 µM; hits give high values; strain carries analog-sensitive mutant Cbk1 kinase
[7] = RAM signaling pathway blockade in yeast – S. cerevisiae, Pdr1DBD-CYC8 efflux-inhibited sensitized strain, primary screen (AID 1298;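 active = RAM network inhibition above 8.4% in each of two replicates, 3 SD over the compound average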;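 also: 0% = DMSO untreated cells without growth and 100% = 10 µM 1-NA-PP1 full growth; higher means more yeast growth rescued from 5-FOA killing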); details: S. cerevisiae cbk1-as DSE1-URA3 strain, 5-FOA growth OD615, 2 d; at 50 µM; hits give high values

Cc1cc(C(=O)N2CCN(C(c3ccccc3)c3ccccc3)CC2)on1
inactive: growth inhibition [1] -11.2% | growth inhibition [2] -5.41% | viability increase [3] 0.42% | viability [4] 89.7% | viability [5] 76.7% | inhibition [6] 2.04% | RAM network inhibition [7] 3.7%

O=S(=O)(NCCc1csc(-c2cccnc2)n1)c1cccs1
inactive: growth inhibition [1] 1.37% | growth inhibition [2] -2.33% | viability increase [3] -1.11% | viability [4] 104% | viability [5] 96.8% | inhibition [6] 1.42% | RAM network inhibition [7] 0.73%

O=C(Cn1cnc2c(nnn2-c2ccccc2)c1=O)N1CCCc2ccccc21
inactive: growth inhibition [1] -10% | growth inhibition [2] -10.4% | viability increase [3] 0.06% | viability [4] 101% | viability [5] 101% | inhibition [6] 1.55% | RAM network inhibition [7] 5.32%

O=C(NCCN1C(=O)C2C3C=CC(C3)C2C1=O)Nc1ccccc1 (stereo not given)
inactive: growth inhibition [1] -8.45% | growth inhibition [2] 1.35% | viability increase [3] 0.28% | viability [4] 102% | viability [5] 93.2% | inhibition [6] 0.71% | RAM network inhibition [7] -0.05%

COc1cccc(Nc2cc(C)nc3nc(C)nn23)c1
inactive: growth inhibition [1] -0.125% | growth inhibition [2] 4.21% | viability increase [3] -1.69% | viability [4] 108% | viability [5] 97.6% | inhibition [6] 1.68% | RAM network inhibition [7] 2.37%

O=C(NCCc1cn2ccsc2n1)c1cccs1
inactive: growth inhibition [1] -14.1% | growth inhibition [2] -12.4% | viability increase [3] -1.75% | viability [4] 105% | viability [5] 102% | inhibition [6] 1.29% | RAM network inhibition [7] 3.51%

CCCC(NS(=O)(=O)c1ccc(Br)cc1)C(=O)O (stereo not given)
inactive: growth inhibition [1] -3.98% | growth inhibition [2] -0.42% | viability increase [3] -0.09% | viability [4] 104% | viability [5] 99.3% | inhibition [6] 0.57% | RAM network inhibition [7] 4.41%

Nc1nc(Nc2ccccc2Br)nc(C(F)(F)F)n1
inactive: growth inhibition [1] -3.56% | growth inhibition [2] 4.02% | viability increase [3] 0.23% | viability [4] 104% | viability [5] 93.4% | inhibition [6] 1.84% | RAM network inhibition [7] 0.72%

O=C(NCC(c1cccs1)N1CCOCC1)c1cc2ccccc2o1 (stereo not given)
inactive: growth inhibition [1] -2.08% | growth inhibition [2] -15.1% | viability increase [3] -1.69% | viability [4] 99.3% | viability [5] 100% | inhibition [6] 0.345% | RAM network inhibition [7] 0.26%

Cc1cc(Nc2cc(C)on2)n2ncnc2n1
inactive: growth inhibition [1] 2.33% | growth inhibition [2] -10% | viability increase [3] -1.14% | viability [4] 106% | viability [5] 99.8% | inhibition [6] 0.195% | RAM network inhibition [7] 2.24%

CCCCCn1c(CNC(=O)CC)nc2ccccc21
inactive: growth inhibition [1] -6.04% | growth inhibition [2] -11.1% | viability increase [3] 0.02% | viability [4] 97.5% | viability [5] 96.5% | inhibition [6] 1.53% | RAM network inhibition [7] 4.9%

O=C1CC(c2nc3ccccc3[nH]2)CN1c1ccccc1F (stereo not given)
inactive: growth inhibition [1] 3.64% | growth inhibition [2] -1.12% | viability increase [3] -0.52% | viability [4] 98.3% | viability [5] 92.5% | inhibition [6] 0.355% | RAM network inhibition [7] 1.89%

O=C(CNS(=O)(=O)c1ccc(C(=O)N2CCCCC2)cc1)N1CCCCC1
inactive: growth inhibition [1] -11.9% | growth inhibition [2] -18.1% | viability increase [3] 0.86% | viability [4] 93.3% | viability [5] 90.8% | inhibition [6] -0.19% | RAM network inhibition [7] 3.77%

CCN1C(=O)c2ccccc2S(=O)c2ccc(C(=O)N3CCCC3)cc21 (stereo not given)
inactive: growth inhibition [1] -3.58% | growth inhibition [2] 3.54% | viability increase [3] -1.58% | viability [4] 93.3% | viability [5] 88.9% | inhibition [6] 1.16% | RAM network inhibition [7] -1.72%

CN1CCN(Cc2c(O)ccc3occ(C(=O)c4ccccc4)c23)CC1
inactive: growth inhibition [1] -13% | growth inhibition [2] -16.2% | viability increase [3] -4% | viability [4] 73% | viability [5] 79% | inhibition [6] 1.56% | RAM network inhibition [7] 7.8%
